Results on 16 compounds are retold here after ChEMBL document CHEMBL1150426, “New C5-alkylated indolobenzazepinones acting as inhibitors of tubulin polymerization: cytotoxic and antitumor activities” (J Med Chem, 2008).

One assay concerns KB. The assay is described as follows: Cytotoxicity against human KB cells after 72 hrs. It is filed as functional, cell-based. A digest of the protocol:
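KB cells in EMEM (4.5 g/L glucose, 10% FCS, 1% glutamine) seeded 5 × 10³/well, dosed after 24 h with compound in DMSO (<0.1%). 72 h exposure, then resazurin 2 h; fluorescence ex 560/em 590 nm. IC50 = 50% fluorescence decrease versus untreated; triplicate.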

A short description of assay [1]: Inhibition of sheep brain tubulin polymerization. Details: species or system Ovis aries. In short, it runs like this:
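Sheep brain tubulin (about 2–3 mg/mL), purified by two assembly–disassembly cycles, in 0.1 M MES, 0.5 mM MgCl₂, 1 mM EGTA, 1 mM GTP, pH 6.6. Assembly followed by turbidity at 350 nm, 37 °C.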

Another assay deals with B16-F10. Kind of assay: Antiproliferative activity against mouse B16F10 cells after 72 hrs. The note with it: B16-F10, 72 h. It is filed as functional, cell-based. In short, it runs like this:
(§1)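 Cells were seeded at 5 × 10³ per well and cultured for 24 h. Test compound in DMSO (under 0.1%) was then added for 72 h. Resazurin was added for 2 h, and fluorescence was read at ex 560 nm / em 590 nm. IC50 was taken as the concentration giving a 50% fall in fluorescence versus untreated cells. Runs were done in triplicate.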

Another assay deals with MDA-MB-435. Kind of assay: Antiproliferative activity against human MDA-MB-435 cells after 72 hrs. It is filed as functional, cell-based. The note with it: MDA-MB-435, 72 h. In short, it runs like this: as §1
The test system of the next assay is MDA-MB-231. The assay is described as follows: Antiproliferative activity against human MDA-MB-231 cells after 72 hrs. The note with it: MDA-MB-231, 72 h. It is filed as functional, cell-based. In short, it runs like this: as §1
In a further assay the test system is HCT-116. Kind of assay: Antiproliferative activity against human HCT116 cells after 72 hrs. It is filed as functional, cell-based. The note with it: HCT-116, 72 h. A digest of the protocol:
as §1

The nature of assay [2]: Antitumor activity against human U87 tumor transplanted in chick chorio-allantoic membrane assessed as reduction of tumor volume at 10 uM after 4 days. In kind it is functional, U-87MG ATCC. Also noted: scale not given: the % may be the effect or the level left. In short, it runs like this:
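U87 glioma cells (5 × 10⁶ in 20 µL medium) grafted on chick CAM on embryonic day 10; size-matched tumors grouped on day 2. 20 µL drug at 10 µM applied locally once daily, days 3–6 of tumor growth; controls got solvent. Volume V = 4/3πr³ from length and width, six tumors per group.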

A further assay relates to A549. Kind of assay: Antiproliferative activity against human A549 cells after 72 hrs. It is filed as functional, cell-based. To be noted: A549, 72 h. A digest of the protocol: as §1
Assay [3] is described as follows: Antitumor activity against human U87 tumor transplanted in chick chorio-allantoic membrane assessed as reduction of tumor volume at 100 uM after 4 days. It is filed as functional, U-87MG ATCC. Also noted: scale not given: the % may be the effect or the level left. A digest of the protocol: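 On embryonic day 10, 5 × 10⁶ U87 glioma cells were placed on the chick CAM. On day 2 of tumor growth, size-matched tumors were split into groups. From day 3 to day 6, 20 µL of compound at 100 µM was applied locally once daily, and controls got solvent. Volume was calculated as V = 4/3πr³ with r = 1/2√(length × width), using six tumors per group.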

Broadly, the IC50 is the concentration needed to halve the response being measured. Take `C[C@H]1NC(=O)c2[nH]c3ccccc3c2-c2ccccc21`: the 50% inhibitory concentration (IC50) in the assay on KB is 340 nM.
Take `C[C@@H]1NC(=O)c2[nH]c3ccccc3c2-c2ccccc21`: the values for the 50% inhibitory concentration (IC50) (with KB; in assay [1]) were 80 nM and 1900 nM, respectively.
For `COc1ccc2[nH]c3c(c2c1)-c1ccccc1[C@H](C)NC3=O`, in that order: 3500 nM and 51000 nM.
Compound `CC1NC(=O)c2c(c3ccccc3n2C)-c2ccccc21` (racemic) displayed an IC50 in the assay on KB of 7000 nM.
As to `CC[C@H]1NC(=O)c2[nH]c3ccccc3c2-c2ccccc21`, the IC50 worked out at 35 nM with KB and 1800 nM in assay [1].
Consider `CCC1NC(=O)c2[nH]c3ccc(F)cc3c2-c2ccccc21` (racemic), for which the half-maximal inhibitory concentration (IC50) was 500 nM with KB and 3600 nM in assay [1].
For `CCCC1NC(=O)c2[nH]c3ccccc3c2-c2ccccc21` (racemic), in that order: 32 nM and 2000 nM.
As to `CCCCC1NC(=O)c2[nH]c3ccccc3c2-c2ccccc21` (racemic), the results for the IC50 (with KB; in [1]) were 35 nM and 1000 nM, respectively.
As for `O=C1NCc2ccccc2-c2c1[nH]c1ccccc21`, in the assay on KB, half-maximal inhibition (IC50) required 550 nM.
As to `COc1cc2c(c(OC)c1OC)-c1ccc(OC)c(=O)cc1[C@@H](NC(C)=O)CC2` [COLCHICINE], the IC50 with KB worked out at 20 nM; with B16-F10 it was 29 nM; in the assay on MDA-MB-435, 40 nM; with MDA-MB-231 it was 70 nM; with HCT-116, 40 nM. In addition, in assay [2], the Activity stood at 50%.
Turning to `CC1NCc2[nH]c3ccccc3c2-c2ccccc21` (racemic), inhibition with KB was half-maximal at 12000 nM (IC50).
On to `CC(C)C1NC(=O)c2[nH]c3ccccc3c2-c2ccccc21` (racemic), for which the IC50 with KB is 280 nM; in [1] it was 1700 nM.
`CC1NC(=O)c2[nH]c3ccccc3c2-c2ccccc21` (racemic) registered a 50% inhibitory concentration (IC50) with KB of 280 nM.
Same read-out and setting: then `CC1c2ccccc2-c2c(n(C)c3ccccc23)C(=O)N1C` (stereo not given), with 28000 nM.
On to `COc1cc2c(c(OC)c1OC)-c1ccc(O)cc1[C@@H](NC(C)=O)CC2` [N-ACETYLCOLCHINOL], for which the IC50 was 75 nM with KB; 3000 nM in [1]; 72 nM with B16-F10; 250 nM in the assay on A549; 140 nM with MDA-MB-435; 700 nM in the assay on MDA-MB-231. In addition, the IC50 with HCT-116 amounted to 100 nM. The Activity in assay [3] was found to be 42%.
Compound `CC1NC(=S)c2[nH]c3ccccc3c2-c2ccccc21` (racemic) displayed a half-maximal inhibitory concentration (IC50) in the assay with KB of 360 nM.
